These results are taken from ChEMBL document CHEMBL1157078, “Cytotoxic activities of several geranyl-substituted flavanones” (J Nat Prod, 2010).

In one assay the test system is HeLa. The assay is described as follows: Cytotoxicity against human HeLa cells assessed as viable cells after 72 hrs by calcein AM assay. In kind it is functional, cell-based. Summed up:
(§1)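 Cells kept in DMEM with 10% FBS, L-glutamine and antibiotics at 37 °C, 5% CO2, and seeded at about 1.25×10^5 cells/mL, then left 3 h to stabilize. Six 3-fold dilutions were added in triplicate (final 100 to 0.4 μM, DMSO ≤0.6%) for 72 h. Viable cells were stained with 2 μM calcein AM for 1 h and fluorescence read at 485/538 nm. EC50 came from dose-response curves of three independent measurements, ±SD.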

Another assay relates to U-266. The experiment in a line: Cytotoxicity against human U266 cells assessed as viable cells after 72 hrs by calcein AM assay. It is filed as functional, cell-based. The note with it: U-266, 72 h. Summed up: as §1
In a further assay the test system is RPMI-8226. The experiment in a line: Cytotoxicity against human RPMI8226 cells assessed as viable cells after 72 hrs by calcein AM assay. In kind it is functional, cell-based. To be noted: RPMI-8226, 72 h. Summed up: as §1
The test system of the next assay is MCF7. The experiment in a line: Cytotoxicity against human MCF7 cells assessed as viable cells after 72 hrs by calcein AM assay. It is filed as functional, cell-based. The note with it: MCF7, 72 h. Summed up: as §1
A further assay relates to THP-1. The assay is described as follows: Cytotoxicity against human THP1 cells after 72 hrs by erythosin B staining method. It is filed as functional, cell-based. To be noted: THP-1, 72 h. Summed up: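 THP-1 cells from ECACC, kept in RPMI with 10% FBS, 2% L-glutamine and 1% penicillin/streptomycin at 37 °C, 5% CO2. Compounds in DMSO were added at five increasing concentrations and cells incubated 72 h. Cells were mixed 1:1 with 0.1% erythrosin B in PBS (pH 7.2-7.4), and unstained (viable) and red (nonviable) cells counted by hemocytometer. EC50 came from dose-response curves of three independent measurements, ±SD.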

In a further assay the test system is CCRF-CEM. The assay is described as follows: Cytotoxicity against human CEM cells assessed as viable cells after 72 hrs by calcein AM assay. It is filed as functional, cell-based. The procedure, abridged: as §1
The next assay relates to BJ. The experiment in a line: Cytotoxicity against human BJ cells assessed as viable cells after 72 hrs by calcein AM assay. In kind it is cell-based. The procedure, abridged: as §1

In the case of `CC(C)=CCC/C(C)=C/Cc1c(O)cc2c(c1O)C(=O)C[C@@H](c1cc(O)cc(O)c1)O2`, the EC50 in the assay with HeLa is 6.3 µM; in the assay on U-266, 1.9 µM; in the assay with RPMI-8226 it was 7.1 µM; with MCF7 it was below 10 µM; with THP-1, 8.5 µM; in the assay with CCRF-CEM, 12.3 µM. For the same molecule, the EC50 in the assay with BJ was 7.5 µM.

For `COc1cc(O)c([C@@H]2CC(=O)c3c(O)cc(O)cc3O2)cc1C/C=C(\C)CCC=C(C)C`, the EC50 with HeLa, with U-266, in the assay with RPMI-8226, in the assay on MCF7, in the assay on THP-1 and in the assay on CCRF-CEM was above 10 µM each time. Moreover, the EC50 in the assay on BJ was above 10 µM.

For the molecule `COc1cc([C@@H]2CC(=O)c3c(cc(O)c(C/C=C(\C)CCC=C(C)C)c3O)O2)ccc1O`, the EC50 was 9.2 µM in the assay on HeLa; below 10 µM in the assay on U-266; below 10 µM in the assay on RPMI-8226; below 10 µM with MCF7; below 10 µM in the assay on THP-1; below 10 µM with CCRF-CEM. In addition, in the assay with BJ, the EC50 is below 10 µM.

With `COc1cc([C@H]2Oc3cc(O)c(C/C=C(\C)CCC=C(C)C)c(O)c3C(=O)[C@@H]2O)ccc1O`, the EC50 in the assay with HeLa, in the assay with U-266, with RPMI-8226, in the assay with MCF7, in the assay on THP-1 and in the assay with CCRF-CEM was above 10 µM in each case. In the assay with BJ, the EC50 is above 10 µM.

For the molecule `COc1cc([C@@H]2CC(=O)c3c(cc(O)c(C/C=C(\C)CCC=C(C)C)c3O)O2)cc(O)c1O`, the half-maximal effective concentration (EC50) in the assay with HeLa was 7.4 µM; in the assay with U-266 it was 5.5 µM; with RPMI-8226 it was 7.3 µM; in the assay on MCF7, below 10 µM; with THP-1, below 10 µM; in the assay on CCRF-CEM, below 10 µM. The EC50 in the assay with BJ was 4.7 µM.

Turning to `COc1cc([C@@H]2CC(=O)c3c(cc(O)c(C/C=C(\C)CCC=C(C)C)c3O)O2)cc(OC)c1O`, the EC50 in the assay on HeLa, with U-266, in the assay with RPMI-8226, in the assay on MCF7, with THP-1 and in the assay on CCRF-CEM was above 10 µM each time. Moreover, the EC50 in the assay with BJ was above 10 µM.

Consider `CC(C)=CCC/C(C)=C/Cc1cc(C2CC(=O)c3c(O)cc(O)cc3O2)c(O)cc1O` (racemic) [KUWANON E], for which the concentration for a half-maximal effect (EC50) in the assay with HeLa, in the assay on U-266, in the assay with RPMI-8226, in the assay on MCF7, with THP-1 and in the assay with CCRF-CEM was above 10 µM each time. Further, in the assay on BJ, the EC50 was above 10 µM.

For the molecule `O=C1c2c(O)cc(O)cc2O[C@H](c2ccc(O)c(O)c2)[C@H]1O` [(+)-TAXIFOLIN], the EC50 in the assay with HeLa, with U-266, with RPMI-8226, in the assay with MCF7, with THP-1 and with CCRF-CEM was above 10 µM in each case. Besides, in the assay with BJ, the EC50 was above 10 µM.

As for `CC(C)=CCC/C(C)=C/Cc1c(O)cc2c(c1O)C(=O)C[C@@H](c1ccc(O)cc1)O2` [BONANNIONE A], the EC50 in the assay on HeLa is above 10 µM; in the assay on U-266, above 10 µM; in the assay with RPMI-8226, above 10 µM; in the assay with MCF7, above 10 µM; in the assay on THP-1, above 10 µM; in the assay on CCRF-CEM, 11.6 µM. Moreover, the EC50 in the assay with BJ is above 10 µM.

On to `CC[C@@]1(O)C(=O)OCc2c1cc1n(c2=O)Cc2cc3ccccc3nc2-1` [CAMPTOTHECIN], for which the concentration giving a half-maximal response (EC50) in the assay with THP-1 is 0.16 µM.

As to `CCOC(=O)NC1=C(N2CC2)C(=O)C(NC(=O)OCC)=C(N2CC2)C1=O` [DIAZIQUONE], the EC50 is 6.4 µM in the assay with HeLa; 2.8 µM in the assay on U-266; 3.4 µM with RPMI-8226; 4 µM in the assay on MCF7; 0.86 µM in the assay with CCRF-CEM; below 10 µM with BJ.

As for `COc1ccc([C@@H]2CC(=O)c3c(O)cc(O)cc3O2)cc1O` [HESPERETIN], the half-maximal effective concentration (EC50) in the assay with HeLa, in the assay with U-266, with RPMI-8226, in the assay with MCF7, with THP-1 and in the assay on CCRF-CEM was above 10 µM each time. The EC50 with BJ was above 10 µM.

On to `O=C1C[C@@H](c2ccc(O)cc2)Oc2cc(O)cc(O)c21` [NARINGENIN], for which the EC50 in the assay on HeLa, with U-266, in the assay with RPMI-8226, in the assay with MCF7, in the assay on THP-1 and with CCRF-CEM was above 10 µM in each case. Also, the concentration for a half-maximal effect (EC50) with BJ is above 10 µM.

For the molecule `CC(C)=CCC/C(C)=C/Cc1c(O)cc2c(c1O)C(=O)C[C@@H](c1ccc(O)c(O)c1)O2` [NYMPHAEOL A], the EC50 with HeLa was below 10 µM; in the assay on U-266, 2.4 µM; with RPMI-8226 it was below 10 µM; in the assay on MCF7, below 10 µM; with THP-1, below 10 µM; in the assay on CCRF-CEM, 3.2 µM. Moreover, the 50% effective concentration (EC50) with BJ is 5.9 µM.

Take `CC[C@H](CO)Nc1nc(NCc2ccccc2O)c2ncn(C(C)C)c2n1` [OLOMOUCINE II]: the EC50 is 9.9 µM in the assay on HeLa; 7.2 µM in the assay with U-266; 6 µM in the assay on RPMI-8226; 4.6 µM with MCF7; 8.1 µM in the assay on CCRF-CEM; 5.4 µM with BJ.

For the molecule `COc1cc([C@@H]2CC(=O)c3c(cc(O)c(C/C=C(\C)C/C=C/C(C)(C)O)c3O)O2)ccc1O` [TOMENTODIPLACONE B], the EC50 in the assay on HeLa, in the assay with U-266, with RPMI-8226, in the assay on MCF7, in the assay on THP-1 and with CCRF-CEM was above 10 µM in each case. For the same molecule, in the assay with BJ, the EC50 is above 10 µM.

In the case of `C=C(C)C(O)CC/C(C)=C/Cc1c(O)cc2c(c1O)C(=O)C[C@@H](c1ccc(O)c(OC)c1)O2` (stereo partly specified) [TOMENTODIPLACONE], the 50% effective concentration (EC50) in the assay on HeLa, with U-266, in the assay on RPMI-8226, in the assay on MCF7, with THP-1 and in the assay with CCRF-CEM was above 10 µM in each case. Further, the EC50 in the assay with BJ is above 10 µM.
